Measured values published in ChEMBL document CHEMBL4257564, “Rational Design, Synthesis, and Pharmacological Characterization of Novel Ghrelin Receptor Inverse Agonists as Potential Treatment against Obesity-Related Metabolic Diseases” (J Med Chem, 2018).

How the values were obtained:
[1] = biological target: T1, Growth hormone secretagogue receptor type 1 (Homo sapiens, UniProt Q92847); assay: Inverse agonist at recombinant human GHSR1a expressed in HEK293 cells assessed as decrease in IP1 accumulation after 1 hr by IP1-d2-based HTRF assay; assay type: functional, cell-based
In short: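 HEK293 cells stably expressing human GHSR1a were seeded on Matrigel in complete DMEM for 18–22 h at 37 °C, 5% CO2. Compound in stimulation buffer was applied for 1 h at 37 °C. IP1-d2 and Tb-cryptate were then added for 1 h at room temperature, with HTRF read at 620/665 nm. Mean of at least two independent runs in triplicate.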

[2] = biological target: T1, Growth hormone secretagogue receptor type 1; assay: Antagonist activity at recombinant human GHSR1a expressed in HEK293 cells assessed as inhibition of ghrelin-induced intracellular calcium release incubated for 20 secs and measured after 2 mins by FLIPR assay; assay type: functional, cell-based
In short: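 HEK293/GHSR1a cells were dye-loaded for 30-60 min. Compounds and 10 nM ghrelin were added at t = 20 s, with a 15 min compound preincubation described. Calcium response was read for 2 min. IC50 was taken from dose-response fits of the reduction in ghrelin response; mean of at least two independent runs done in triplicate.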

[3] = biological target: T1, Growth hormone secretagogue receptor type 1; assay: Agonist activity at recombinant human GHSR1a expressed in HEK293 cells assessed as induction of intracellular calcium release after 15 mins by FLIPR assay; assay type: functional, cell-based; conditions: read-out: EC50
In short: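 HEK293 cells stably expressing human GHSR1a, seeded 24 h before the run, then loaded with calcium dye for 30-60 min at room temperature or 37 °C. DMSO-dissolved compounds were added and intracellular calcium release was monitored by FLIPR fluorescence.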

[4] = Clearance in dog liver microsomes at 0.625 uM preincubated for 5 mins followed by NADPH addition and measured after 60 mins by LC-MS/MS analysis; assay type: ADME, Canis lupus familiaris, microsome; conditions: read-out: CLH
In short: (§1)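 Liver microsomes (0.625 mg/mL protein) in 50 mM potassium phosphate pH 7.4 with 0.625 µM test item, prewarmed 5 min at 37 °C. Reaction started with NADPH (5 mM solution). Samples taken at 0, 5, 15, 30 and 60 min into cold MeCN with internal standard, analysed by LC-MS/MS. Intrinsic clearance derived by the half-life approach.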

[5] = Clearance in mouse liver microsomes at 0.625 uM preincubated for 5 mins followed by NADPH addition and measured after 60 mins by LC-MS/MS analysis; assay type: ADME, microsome; conditions: read-out: CLH; in short: as §1
[6] = Clearance in rat liver microsomes at 0.625 uM preincubated for 5 mins followed by NADPH addition and measured after 60 mins by LC-MS/MS analysis; assay type: ADME, microsome; conditions: read-out: CLH; in short: as §1
[7] = Clearance in human liver microsomes at 0.625 uM preincubated for 5 mins followed by NADPH addition and measured after 60 mins by LC-MS/MS analysis; assay type: ADME, microsome; conditions: read-out: CLH; in short: as §1

T1 sequence (Q92847 whole entry): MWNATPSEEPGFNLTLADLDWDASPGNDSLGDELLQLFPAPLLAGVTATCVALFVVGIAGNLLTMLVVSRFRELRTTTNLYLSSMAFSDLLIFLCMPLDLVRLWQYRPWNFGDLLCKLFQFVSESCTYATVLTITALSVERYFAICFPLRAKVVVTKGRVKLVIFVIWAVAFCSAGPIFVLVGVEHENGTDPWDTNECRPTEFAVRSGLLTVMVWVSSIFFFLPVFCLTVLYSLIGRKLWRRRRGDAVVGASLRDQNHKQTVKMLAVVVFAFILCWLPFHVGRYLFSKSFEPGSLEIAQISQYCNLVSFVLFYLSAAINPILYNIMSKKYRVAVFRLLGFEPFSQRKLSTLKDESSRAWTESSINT

Row | SMILES | EC50 ([1]; hek293) | IC50 [2] [nM] | EC50 [3] [nM] | EC50 ([1]; read-out: EC50) [nM] | microsomal CLint at 0.625 µM [4] [µL/min/mg] | microsomal CLint at 0.625 µM [5] [µL/min/mg] | microsomal CLint at 0.625 µM [6] [µL/min/mg] | microsomal CLint at 0.625 µM [7] [µL/min/mg]
1 | Cc1cn2cc(C(C)NC(=O)N(C)C3CCN(C)CC3)nc2s1 (centres undefined) | Not Active | > 30000 | > 30000 |  |  |  |  | 
2 | COC(=O)c1ccc([C@H](C)NC(=O)N(C)C2CCN(C3CCc4cc(-c5cc(C)ncn5)ccc43)CC2)c(Cl)c1Cl (some centres undefined) |  | 303 |  | 96 |  |  |  | 
3 | Cc1ccc2c(c1)CCC2N1CCC(N(C)C(=O)N[C@@H](C)c2ccc(C#C[Si](C)(C)C)c(Cl)c2Cl)CC1 (some centres undefined) | Not Active | 2000 |  |  |  |  |  | 
4 | Cc1cc(-c2ccc3c(c2)CCC3N2CCC(N(C)C(=O)N[C@@H](C)c3ccc(C4CC4)c(Cl)c3Cl)CC2)ncn1 (some centres undefined) |  | 2870 |  | 298 |  |  |  | 
5 | Cc1cc(-c2ccc3c(c2)CCC3N2CCC(N(C)C(=O)N[C@@H](C)c3ccc(C(=O)O)c(Cl)c3Cl)CC2)ncn1 (some centres undefined) | Not Active | > 30000 |  |  |  |  |  | 
6 | Cc1cc(-c2ccc3c(c2)CCC3N2CCC(N(C)C(=O)N[C@@H](C)c3ccc(C#CC4CC4)c(Cl)c3Cl)CC2)ncn1 (some centres undefined) |  | 80 |  | 51 | 62.3 | 42.6 | 19.2 | 53.9
7 | Cc1cc(-c2ccc3c(c2)CCC3N2CCC(N(C)C(=O)N[C@@H](CC3CC3)c3ccc(-c4cnccn4)c(Cl)c3Cl)CC2)ncn1 (some centres undefined) |  | 4540 |  | 484 |  |  |  | 
8 | Cc1cc(-c2ccc3c(c2)CCC3N2CCC(N(C)C(=O)N[C@@H](C)c3ccc(-c4cnccn4)c(Cl)c3Cl)CC2)ncn1 (some centres undefined) |  | 369 | > 30000 | 194 |  |  |  | 
9 | COc1ccc([C@H](C)NC(=O)N(C)C2CCN(C3CCc4cc(-n5nccn5)ccc43)CC2)c(Cl)c1Cl (some centres undefined) |  | 240 |  | 70 |  | 244 |  | 79.8
10 | Cc1ccc2c(c1)CCC2N1CCC(N(C)C(=O)N[C@@H](C)c2ccc(C#CC3CC3)c(Cl)c2Cl)CC1 (some centres undefined) |  | 282 |  | 117 |  |  |  | 
11 | Cc1cc(-c2ccc3c(c2)CC[C@H]3N2CC3(CCN(C(=O)N[C@@H](C)c4ccc(-c5cnccn5)c(Cl)c4Cl)CC3)C2)ncn1 |  | 1210 | > 30000 | 483 |  |  |  | 
12 | Cc1cc(-c2ccc3c(c2)CCC3N2CCC(N(C)C(=O)N[C@@H](C)c3ccc(C#CC4CC4)c(Cl)c3Cl)C(C)(C)C2)ncn1 (some centres undefined) |  | 530 |  | 363 |  |  |  | 
13 | COc1ccc([C@H](C)NC(=O)N(C)C2CCN(C3CCc4cc(-c5cc(C)ncn5)ccc43)CC2)c(Cl)c1Cl (some centres undefined) |  | 171 |  | 67 | 241 | 122 | 69.5 | 94.2
14 | COc1ccc([C@H](C)NC(=O)N(C)C2CCN(C3CCc4cc(C)ccc43)CC2)c(Cl)c1Cl (some centres undefined) |  | 329 |  | 73 | 168 | 217 | 143 | 80.3
15 | CC[C@H](NC(=O)N(C)C1CCN(C2CCc3cc(-c4cc(C)ncn4)ccc32)CC1)c1ccc(C#CC2CC2)c(Cl)c1Cl (some centres undefined) |  | 192 |  | 306 |  |  |  | 
16 | Cc1ccc2c(c1)CCC2N1CCC(N(C)C(=O)N[C@@H](C)c2ccc(O)c(Cl)c2Cl)CC1 (some centres undefined) |  | 1170 |  | 189 |  |  |  | 
17 | C[C@H](NC(=O)N(C)C1CCN(C2CCc3ccccc32)CC1)c1ccc(C#CC2CC2)c(Cl)c1Cl (some centres undefined) | Not Active | 919 |  |  |  |  |  | 
18 | C#Cc1ccc([C@H](C)NC(=O)N(C)C2CCN(C3CCc4cc(-c5cc(C)ncn5)ccc43)CC2)c(Cl)c1Cl (some centres undefined) |  | 156 |  | 10.6 | 137 | 157 | 65.6 | 165
19 | Cc1ccc2c(c1)CCC2N1CCC(N(C)C(=O)N[C@@H](C)c2ccc(C3CC3)c(Cl)c2Cl)CC1 (some centres undefined) | Not Active | 2370 |  |  |  |  |  | 
